Source: PubChem (Johns Hopkins Ion Channel Center)
MrgX1 agonist: agonists of human MrgX1 receptor; Q96LB2; MrgX1-HEK293 cells, Fluo-4 calcium fluorescence, agonist mode; active compounds read high; B-score at 10 µM; actives 0.44% (n = 310,000);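 active = calcium response B-score plate-corrected fluorescence ratio at least 3 library SD, with starting fluorescence B-score inside 5 SD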
Target sequence (Q96LB2 whole entry, looked up): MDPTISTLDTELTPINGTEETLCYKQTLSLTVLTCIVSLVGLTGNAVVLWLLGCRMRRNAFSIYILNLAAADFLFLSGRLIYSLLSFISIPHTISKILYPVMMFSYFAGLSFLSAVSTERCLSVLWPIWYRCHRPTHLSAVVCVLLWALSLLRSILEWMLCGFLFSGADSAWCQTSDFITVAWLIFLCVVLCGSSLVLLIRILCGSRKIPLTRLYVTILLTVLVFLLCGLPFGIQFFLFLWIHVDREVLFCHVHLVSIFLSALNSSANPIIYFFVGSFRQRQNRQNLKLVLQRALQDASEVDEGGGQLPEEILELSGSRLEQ
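System – MrgX1-expressing HEK293 cells · Incubation – cells plated overnight, dye loaded 0.5 h 37 °C, 0.5 h room temperature · Technique – kinetic Fluo-4 NW fluorescence of intracellular calcium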
MrgX1 PAM: human MrgX1 positive allosteric modulation, primary screen. MrgX1-HEK293, Fluo-4 calcium flux, FDSS; active compounds read high. actives 0.63% (n = 310,000). B-score at 10 µM. Q96LB2;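 active = plate-corrected calcium response at least 3 library SD above typical, normal starting fluorescence, not activating the receptor alone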;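 also: compound read alongside a low EC10 to EC30 dose of BAM8-22 agonist; peak minus trough fluorescence over baseline measured at the second addition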
MrgX1 antag: human MrgX1 receptor antagonism, primary screen. Q96LB2. MRGX1-HEK293 calcium flux, Fluo-4, BAM8-22 antagonism; active compounds read low. B-score at 10 µM. actives 1.3% (n = 310,000);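 active = calcium-response B-score plate-corrected more than 3 library SD below zero, starting fluorescence within 5 deviations, no agonist response on first addition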;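 also: peak minus trough fluorescence over baseline after final BAM8-22 challenge near maximal dose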
RGS4 act: RGS4 potentiation or activation. HEK293 M3R/inducible RGS4, carbachol calcium flux Fluo4; active compounds read low. actives 0.92% (n = 310,000). B-score at 10 µM;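 active = B-score of the integrated calcium signal more than 4 SD below the library mean, with starting fluorescence not abnormally high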;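 also: negative B-score means reduced calcium response which marks RGS4 activation or potentiation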
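Assay system: HEK293 FlpIn-TREx cells, stable M3R, doxycycline-inducible RGS4 / Probe or stimulus: carbachol, ECmax concentration / Times: overnight RGS4 induction, 30 min dye load 37 °C, 20 min compound RT / Signal: kinetic calcium fluorescence imaging with Fluo4-AM dye, 2 µM / Measure: Agonist-evoked peak-minus-minimum fluorescence over baseline, integrated ratio, B score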
RGS4 inh: inhibitors of human RGS4; P49798; HEK293 M3R/RGS4 inducible, Fluo-4 calcium flux; active compounds read high; triggered by carbachol at its EC20; B-score at 10 µM; actives 0.45% (n = 310,000); AID 463165;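 active = B-score, a plate-corrected calcium signal, over three deviations above library mean, with baseline fluorescence within five deviations of library mean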;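 also: RGS4 expression induced by doxycycline in cells with stable M3 receptor; B-score is computed from the integrated fluorescence ratio over baseline after carbachol; higher B-score means a larger calcium signal and so more RGS4 inhibition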
Target sequence (P49798 whole entry, looked up): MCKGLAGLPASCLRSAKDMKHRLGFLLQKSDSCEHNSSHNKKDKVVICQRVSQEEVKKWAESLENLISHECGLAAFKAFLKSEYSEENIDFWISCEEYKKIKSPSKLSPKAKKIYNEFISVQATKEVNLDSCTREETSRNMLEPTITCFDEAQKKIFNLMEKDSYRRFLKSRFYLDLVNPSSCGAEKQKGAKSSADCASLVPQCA
An asterisk follows results filed as active; i = inactive; · = not tested or not shown. Shown are actives, neighbours in structure and some others; about 3.5% of the full set was active somewhere.

SMILES	MrgX1 agonist	MrgX1 PAM	MrgX1 antag	RGS4 act	RGS4 inh
CCC(CC)C1=NN2C(=N)/C(=C\c3cc(C)n(-c4cccc(C)c4)c3C)C(=O)N=C2S1	i	i	i	-7.6*	i
On1c2c(c3c4nonc4ccc31)CCCC2	27*	i	i	i	i
COc1ccc(C(=O)NNC(=S)NC(=O)c2ccc(Cl)cc2)cc1	122*	i	i	-8*	i
COc1ccc(NS(=O)(=O)c2cccc(C(=O)NCC(c3ccccc3)N(C)C)c2)cc1 (stereo not given)	i	i	-5*	i	i
COC(=O)CN1C(=S)N(c2ccc(OC)cc2)C(=O)/C1=C/c1ccc(N2CCOCC2)cc1	i	i	-6.1*	i	i
O=C(Nc1ccc(Cl)cc1)[C@@H]1[C@@H]2C(=O)N(c3ccc(Cl)cc3Cl)C(=O)[C@@H]2[C@H]2C=CC=NN21	i	i	-5.1*	i	i
COC(=O)C1=C(C)OC(N)=C(C#N)C1c1cc2cc(C)ccc2nc1Cl (stereo not given)	i	i	i	i	i
COc1cccc(-c2nc(N3CCC(C)CC3)c3ccccc3n2)c1O	i	i	i	-7.1*	i
O=[N+]([O-])c1ccc(O)c(-c2cc(C(F)(F)F)nc(-c3ccccc3)n2)c1	i	i	-5.6*	i	i
COc1ccc(/C=C2/SC(=S)N(CCC(=O)O)C2=O)cc1	31*	i	i	i	i
CCN(c1ccccc1)S(=O)(=O)c1cccc(C(=O)NCC(c2cccs2)N2CCOCC2)c1 (stereo not given)	i	i	i	i	i
Cc1c2ccccc2nc2c(F)c(N(C)C)c(F)c(F)c12	i	i	-8.1*	i	i
O=C(Nc1ccccc1-c1nnc(SCc2ccccc2)o1)c1ccccc1	i	i	i	-7.4*	i
COc1cccc(C(=O)N2CCN(CCCc3ccccc3)CC2)c1OC	i	i	i	·	·
Cc1onc(-c2c(Cl)cccc2Cl)c1C(=O)N1CCc2ccccc21	i	i	i	-7.6*	i
COc1ccnc(Oc2ccccc2)c1C(=O)N/C=N/OCc1ccccc1F	i	i	-5.6*	i	i
CCN(CC)S(=O)(=O)c1cccc(C(=O)/C=C2/N(C)c3ccccc3C2(C)C)c1	i	i	i	-7*	i
Cc1nc(SCC(=O)N2CCCCCC2)[nH]c(=O)c1C	i	i	i	i	i
Cc1ccc(C(=O)Nc2ncc([N+](=O)[O-])s2)cc1	i	i	-4.5*	i	i
Cc1nc(Nc2cccc(C(C)O)c2)c2nnn(Cc3ccc(F)cc3)c2n1 (stereo not given)	i	i	i	i	i
CCOC(=O)C1(CCOc2ccccc2)CCN(CC(O)CO)CC1 (stereo not given)	i	i	i	i	i
Cc1ccc(N(CC(=O)NCc2ccc(F)cc2)S(=O)(=O)c2c(C)n[nH]c2C)cc1	i	i	i	i	i
O=C(O)CCN1C(=O)c2ccc(Oc3ccc([N+](=O)[O-])cc3)cc2C1=O	i	i	i	i	i
C/C(CC(C)(C)C1CCCCC1)=N\NC(N)=S	i	i	-8.7*	i	i
N#Cc1ccccc1Cn1cc(C#N)c2ccccc21	i	i	i	i	i
SMILES	MrgX1 agonist	MrgX1 PAM	MrgX1 antag	RGS4 act	RGS4 inh
CSc1ccc(CN(C)C(=O)C(Cc2ccccc2)NC(=O)c2ccccc2)cc1 (stereo not given)	i	i	i	-7.3*	i
CCNc1nc(SCC(=O)OC)nc(N(C)C)n1	i	i	i	i	i
CC[C@H]1OC(=O)[C@H](C)[C@@H](O[C@H]2C[C@@](C)(OC)[C@@H](O)[C@H](C)O2)[C@H](C)[C@@H](O[C@@H]2O[C@H](C)C[C@H](N(C)C)[C@H]2O)[C@](C)(O)C[C@@H](C)C(=NOCOCCOC)[C@H](C)[C@@H](O)[C@]1(C)O	i	i	i	i	i
O=C(O)c1ccccc1/C=N/Nc1nc(N2CCCCC2)nc(N2CCCCC2)n1	i	i	-6.6*	i	i
COc1cc(/C=C(\C#N)C(=O)NCCc2ccccc2)cc(OC)c1O	i	7.3*	i	i	i
CSc1nnc(-c2cc(Br)ccc2N=Cc2c(C)[nH]n(-c3ccccc3)c2=O)c(=O)[nH]1	i	i	i	i	i
CCOC(=O)C1CCN(c2c(NCCN(CC)c3ccccc3)c(=O)c2=O)CC1	i	10*	i	i	i
CC(C)(C)c1ccc(S(=O)(=O)N2CCN(C(=O)C3CCC3)CC2)cc1	i	i	i	i	i
C=CCn1c(O)c2ccc(C(=O)N=NC(=O)COc3ccccc3F)cc2c1O	i	i	i	i	i
CCCN(C(=O)CSCc1ccccc1C)c1c(N)n(Cc2ccccc2)c(=O)[nH]c1=O	i	i	-7.2*	i	i
O=C(c1ccco1)N(CCC(c1ccccc1)c1ccco1)Cc1ccco1 (stereo not given)	i	i	-6.4*	i	i
COCCCNC(=O)c1cccn2c(=O)c3cc4ccccc4cc3nc12	i	i	-8.5*	i	i
COCCn1c(=NC(=O)CSC(C)=O)sc2cc(F)ccc21	i	i	-9.3*	i	i
O=C(c1ccco1)N1CCN(Cc2nc3ccccc3c(=O)n2-c2ccc(F)cc2)CC1	i	i	i	i	i
CN(C)c1cc(-c2ccc(Cl)cc2Cl)oc(=O)c1Cl	i	i	i	i	i
COc1ccc(CCNC(=O)c2cc3c(cc2Cl)N2CCCCCC2=NS3(=O)=O)cc1	i	i	i	i	i
COC(=O)C(CC(=O)c1ccc(Br)cc1)n1ccnc1 (stereo not given)	·	·	·	i	6.6*
COc1ccc2nc(NC(=O)c3ccccc3O)sc2c1	i	i	i	i	i
CC(C)N(Cc1ccccc1)C(=O)COC(=O)/C=C/c1cnc2ccccc2n1	i	i	i	i	i
Cc1cccc(C(=O)NC(=S)NNC(=O)c2ccc(Cl)cc2)c1	i	18*	i	i	i
